ChEMBL document CHEMBL4715736, “Identification of anticancer agents based on the thieno[2,3-b]pyridine and 1H-pyrazole molecular scaffolds” (2016)

Columns and labels:
Format in all cases: functional
Details in all cases: read-out: Activity
[1] = tested on: MDA-MB-468; assay: Growth inhibition of human MDA-MB-468 cells assessed as cell growth at 10 uM incubated for 48 hrs by sulforhodamine B assay relative to control
Outline: (§1)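 Submitted to the NCI Developmental Therapeutics Program for the NCI60 human tumour cell line panel. First screen at a single 10 µM concentration. Read-out is growth relative to untreated control cells set at 100%.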

[2] = tested on: RPMI-8226; assay: Growth inhibition of human RPMI-8226 cells assessed as cell growth at 10 uM incubated for 48 hrs by sulforhodamine B assay relative to control
Outline: (§2)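 Run by the NCI Developmental Therapeutics Program as part of its 60-line human tumour panel. Each compound tested at a single 10 µM dose. Growth expressed as % relative to untreated control cells (100%).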

[3] = tested on: LOX IMVI; assay: Growth inhibition of human LOX IMVI cells assessed as cell growth at 10 uM incubated for 48 hrs by sulforhodamine B assay relative to control; outline: as §1
[4] = tested on: SF-295; assay: Growth inhibition of human SF-295 cells assessed as cell growth at 10 uM incubated for 48 hrs by sulforhodamine B assay relative to control; outline: as §2
[5] = tested on: HCC 2998; assay: Growth inhibition of human HCC 2998 cells assessed as cell growth at 10 uM incubated for 48 hrs by sulforhodamine B assay relative to control
Outline: (§3)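 NCI Developmental Therapeutics Program NCI60 panel. Compounds that were active in the 10 µM one-dose screen went on to dose–response testing. Growth at each concentration is expressed relative to untreated control (100%). GI50 (concentration giving 50% of maximal inhibition of proliferation) and TGI (concentration giving total growth inhibition) were derived from the curves.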

[6] = tested on: SNB-19; assay: Growth inhibition of human SNB-19 cells assessed as cell growth at 10 uM incubated for 48 hrs by sulforhodamine B assay relative to control; outline: as §2
[7] = tested on: SF-539; assay: Growth inhibition of human SF-539 cells assessed as cell growth at 10 uM incubated for 48 hrs by sulforhodamine B assay relative to control; outline: as §2
[8] = tested on: DU-145; assay: Growth inhibition of human DU-145 cells assessed as cell growth at 10 uM incubated for 48 hrs by sulforhodamine B assay relative to control; outline: as §3
[9] = tested on: ACHN; assay: Growth inhibition of human ACHN cells assessed as cell growth at 10 uM incubated for 48 hrs by sulforhodamine B assay relative to control
Outline: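 NCI Developmental Therapeutics Program NCI60 human tumour cell line panel, one-dose primary screen with every compound at 10 µM. Growth is expressed as % of untreated control cells (100%).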

[10] = tested on: OVCAR-3; assay: Growth inhibition of human OVCAR-3 cells assessed as cell growth at 10 uM incubated for 48 hrs by sulforhodamine B assay relative to control; outline: as §2
[11] = tested on: NCI-H23; assay: Growth inhibition of human NCI-H23 cells assessed as cell growth at 10 uM incubated for 48 hrs by sulforhodamine B assay relative to control; outline: as §1
[12] = tested on: CCRF-CEM; assay: Growth inhibition of human CCRF-CEM cells assessed as cell growth at 10 uM incubated for 48 hrs by sulforhodamine B assay relative to control; outline: as §3
[13] = tested on: MCF7; assay: Growth inhibition of human MCF7 cells assessed as cell growth at 10 uM incubated for 48 hrs by sulforhodamine B assay relative to control; outline: as §1
[14] = tested on: Malme-3M; assay: Growth inhibition of human Malme-3M cells assessed as cell growth at 10 uM incubated for 48 hrs by sulforhodamine B assay relative to control; outline: as §1
[15] = tested on: A549; assay: Growth inhibition of human A549/ATCC cells assessed as cell growth at 10 uM incubated for 48 hrs by sulforhodamine B assay relative to control; outline: as §3
[16] = tested on: SK-MEL-5; assay: Growth inhibition of human SK-MEL-5 cells assessed as cell growth at 10 uM incubated for 48 hrs by sulforhodamine B assay relative to control; outline: as §2
[17] = tested on: U-251; assay: Growth inhibition of human U-251 cells assessed as cell growth at 10 uM incubated for 48 hrs by sulforhodamine B assay relative to control; outline: as §2
[18] = tested on: NCI-H460; assay: Growth inhibition of human NCI-H460 cells assessed as cell growth at 10 uM incubated for 48 hrs by sulforhodamine B assay relative to control; outline: as §1
[19] = tested on: OVCAR-5; assay: Growth inhibition of human OVCAR-5 cells assessed as cell growth at 10 uM incubated for 48 hrs by sulforhodamine B assay relative to control; outline: as §2
[20] = tested on: SN12C; assay: Growth inhibition of human SN12C cells assessed as cell growth at 10 uM incubated for 48 hrs by sulforhodamine B assay relative to control; outline: as §2
[21] = tested on: HOP-62; assay: Growth inhibition of human HOP-62 cells assessed as cell growth at 10 uM incubated for 48 hrs by sulforhodamine B assay relative to control; outline: as §1
[22] = tested on: RXF 393; assay: Growth inhibition of human RXF 393 cells assessed as cell growth at 10 uM incubated for 48 hrs by sulforhodamine B assay relative to control; outline: as §2
[23] = tested on: SK-MEL-28; assay: Growth inhibition of human SK-MEL-28 cells assessed as cell growth at 10 uM incubated for 48 hrs by sulforhodamine B assay relative to control; outline: as §2
[24] = tested on: KM12; assay: Growth inhibition of human KM12 cells assessed as cell growth at 10 uM incubated for 48 hrs by sulforhodamine B assay relative to control; outline: as §1
[25] = tested on: UACC-62; assay: Growth inhibition of human UACC-62 cells assessed as cell growth at 10 uM incubated for 48 hrs by sulforhodamine B assay relative to control; outline: as §2
[26] = tested on: COLO 205; assay: Growth inhibition of human COLO 205 cells assessed as cell growth at 10 uM incubated for 48 hrs by sulforhodamine B assay relative to control; outline: as §3
[27] = tested on: HCT-116; assay: Growth inhibition of human HCT-116 cells assessed as cell growth at 10 uM incubated for 48 hrs by sulforhodamine B assay relative to control; outline: as §1
[28] = tested on: UACC-257; assay: Growth inhibition of human UACC-257 cells assessed as cell growth at 10 uM incubated for 48 hrs by sulforhodamine B assay relative to control; outline: as §2
[29] = tested on: OVCAR-4; assay: Growth inhibition of human OVCAR-4 cells assessed as cell growth at 10 uM incubated for 48 hrs by sulforhodamine B assay relative to control; outline: as §2
[30] = tested on: M14; assay: Growth inhibition of human M14 cells assessed as cell growth at 10 uM incubated for 48 hrs by sulforhodamine B assay relative to control; outline: as §1
[31] = tested on: OVCAR-8; assay: Growth inhibition of human OVCAR-8 cells assessed as cell growth at 10 uM incubated for 48 hrs by sulforhodamine B assay relative to control; outline: as §2
[32] = tested on: HOP-92; assay: Growth inhibition of human HOP-92 cells assessed as cell growth at 10 uM incubated for 48 hrs by sulforhodamine B assay relative to control; outline: as §1
[33] = tested on: T47D; assay: Growth inhibition of human T47D cells assessed as cell growth at 10 uM incubated for 48 hrs by sulforhodamine B assay relative to control; outline: as §2
[34] = tested on: NCI-H322M; assay: Growth inhibition of human NCI-H322M cells assessed as cell growth at 10 uM incubated for 48 hrs by sulforhodamine B assay relative to control; outline: as §1
[35] = tested on: IGROV-1; assay: Growth inhibition of human IGROV-1 cells assessed as cell growth at 10 uM incubated for 48 hrs by sulforhodamine B assay relative to control; outline: as §1

Row | SMILES | growth at 10 µM [1] | growth at 10 µM [2] | growth at 10 µM [3] | growth at 10 µM [4] | growth at 10 µM [5] | growth at 10 µM [6] | growth at 10 µM [7] | growth at 10 µM [8] | growth at 10 µM [9] | growth at 10 µM [10] | growth at 10 µM [11] | growth at 10 µM [12] | growth at 10 µM [13] | growth at 10 µM [14] | growth at 10 µM [15] | growth at 10 µM [16] | growth at 10 µM [17] | growth at 10 µM [18] | growth at 10 µM [19] | growth at 10 µM [20] | also measured
1 | Cc1cc(C)cc(S(=O)(=O)n2ccc(-c3ccc4c(c3)CCC(C)(C)O4)n2)c1 | 54.6% | 73.2% | 95% | 85% | 88.2% | 94.6% | 99.8% | 89.8% | 92.8% | 87.8% | 73.6% | 96.3% | 81.5% | 82.9% | 80.8% | 82.9% | 85.6% | 84.4% | 116% | 88% | growth at 10 µM [21]: 116%; growth at 10 µM [22]: 77.3%; growth at 10 µM [23]: 102%; growth at 10 µM [24]: 82.7%; growth at 10 µM [25]: 73.9%; growth at 10 µM [26]: 103%; growth at 10 µM [27]: 77.8%; growth at 10 µM [28]: 89.6%; growth at 10 µM [29]: 67.3%; growth at 10 µM [30]: 82.7%; growth at 10 µM [31]: 91%; growth at 10 µM [32]: 78.1%; growth at 10 µM [33]: 58.2%; growth at 10 µM [34]: 92%; growth at 10 µM [35]: 105%
2 | COc1ccc(-c2ccn(S(=O)(=O)c3ccc(OC)cc3)n2)cc1 | 59.3% | 58.7% | 88.8% | 72.7% | 88.1% | 96.8% | 87.3% | 93.9% | 90.6% | 89.3% | 79.8% | 71.3% | 97.9% | 112% | 88.3% | 79.9% | 86.6% | 75% | 90.2% | 92.4% | growth at 10 µM [21]: 101%; growth at 10 µM [22]: 88.7%; growth at 10 µM [23]: 99.2%; growth at 10 µM [24]: 88.4%; growth at 10 µM [25]: 71.3%; growth at 10 µM [26]: 118%; growth at 10 µM [27]: 60.3%; growth at 10 µM [28]: 86.2%; growth at 10 µM [29]: 63%; growth at 10 µM [30]: 74%; growth at 10 µM [31]: 89.2%; growth at 10 µM [32]: 38.8%; growth at 10 µM [33]: 58.8%; growth at 10 µM [34]: 98.3%; growth at 10 µM [35]: 91.6%
3 | COc1ccc(S(=O)(=O)n2ccc(-c3ccc4c(c3)CCC(C)(C)O4)n2)cc1OC | 28.4% | 59% | 76.7% | 63% | 78.9% | 87.4% | 97.2% | 82.6% | 78% | 70.9% | 56% | 82.2% | 64.3% | 114% | 67.1% | 28.2% | 79.5% | 69.6% | 105% | 83.1% | growth at 10 µM [21]: 112%; growth at 10 µM [22]: 75.1%; growth at 10 µM [23]: 91%; growth at 10 µM [24]: 71.4%; growth at 10 µM [25]: 63.9%; growth at 10 µM [26]: 87.1%; growth at 10 µM [27]: 61.5%; growth at 10 µM [28]: 57.1%; growth at 10 µM [29]: 46%; growth at 10 µM [30]: 81.9%; growth at 10 µM [31]: 74.6%; growth at 10 µM [32]: 58.3%; growth at 10 µM [33]: 43.7%; growth at 10 µM [34]: 89.5%; growth at 10 µM [35]: 84.3%
